Assay results from ChEMBL document CHEMBL1909618, “Non-steroidal dissociated glucocorticoid agonists: indoles as A-ring mimetics and function-regulating pharmacophores” (Bioorg Med Chem Lett, 2011).
Calls of active or inactive are those of the source. The rule behind the calls is not given here.

Legend:
[1] = target: T1, Androgen receptor (Homo sapiens) (UniProt P10275); assay: Displacement of [3H]-testosterone from human recombinant androgen receptor expressed in baculovirus infected insect cells at 1200 nM
T1 sequence (whole entry): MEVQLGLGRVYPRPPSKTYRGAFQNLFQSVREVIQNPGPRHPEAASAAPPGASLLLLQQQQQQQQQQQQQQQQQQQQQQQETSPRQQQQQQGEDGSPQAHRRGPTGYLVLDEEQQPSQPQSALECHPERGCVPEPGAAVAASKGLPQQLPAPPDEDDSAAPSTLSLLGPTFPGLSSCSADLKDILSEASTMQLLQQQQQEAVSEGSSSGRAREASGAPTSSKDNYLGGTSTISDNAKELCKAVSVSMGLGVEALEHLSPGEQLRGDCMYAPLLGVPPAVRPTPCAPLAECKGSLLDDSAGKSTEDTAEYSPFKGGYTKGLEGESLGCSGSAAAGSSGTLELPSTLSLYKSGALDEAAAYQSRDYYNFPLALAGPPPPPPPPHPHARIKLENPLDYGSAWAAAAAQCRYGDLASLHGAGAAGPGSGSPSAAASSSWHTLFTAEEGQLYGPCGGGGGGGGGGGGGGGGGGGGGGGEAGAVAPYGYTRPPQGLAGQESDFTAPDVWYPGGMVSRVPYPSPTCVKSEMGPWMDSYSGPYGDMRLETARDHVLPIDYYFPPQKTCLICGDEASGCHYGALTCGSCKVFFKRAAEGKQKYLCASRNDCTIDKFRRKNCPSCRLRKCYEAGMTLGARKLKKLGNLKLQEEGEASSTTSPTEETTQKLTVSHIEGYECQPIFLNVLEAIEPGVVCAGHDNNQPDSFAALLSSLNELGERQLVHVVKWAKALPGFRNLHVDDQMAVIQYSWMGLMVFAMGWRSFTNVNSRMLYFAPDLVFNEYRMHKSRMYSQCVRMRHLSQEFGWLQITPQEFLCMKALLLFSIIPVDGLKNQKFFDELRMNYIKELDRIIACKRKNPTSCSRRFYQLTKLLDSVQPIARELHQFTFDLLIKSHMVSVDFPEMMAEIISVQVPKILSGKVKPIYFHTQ
Summary of the method: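 Competition of test compound at a single concentration against 10 nM ³H-testosterone for binding to recombinant human AR in lysates of baculovirus-infected cells. Dihydrotestosterone at 2 µM served as the positive control. Results are expressed as % of control.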

Mus musculus [2] = assay: Antiarthritic activity in B10.R3 mouse collagen-induced arthritis model assessed as AUC of disease progression inhibition at 10 mg/kg, po qd for 5 weeks; format: functional; conditions: B10.R3, 840 h
Summary of the method: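 B10.RIII mice immunized with porcine type II collagen plus complete Freund's adjuvant were enrolled at the first signs of arthritis. They were dosed orally once daily for 5 weeks; vehicle was 30% Cremophor RH. All four paws were scored 1–4 (maximum 16 per animal). Disease-score AUCs from 10 mice per group were compared with vehicle by Mann–Whitney test.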

Mus musculus [3] = assay: Toxicity in B10.R3 mouse collagen-induced arthritis model assessed as change in body weight at 30 mg/kg, po qd for 5 weeks relative to control; format: organism-based; set-up: dose 30 mg/kg, route oral; conditions: in vivo, 840 h
[4] = Cmax in Sprague-Dawley rat at 30 mg/kg, po; format: ADME, organism-based; set-up: dose 30 mg/kg, route oral; conditions: in vivo
Summary of the method: (§1)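 Rat PK: IV dose 2 mg/kg in PEG400/water (70:30); oral dose 30 mg/kg in PEG400/H2O/Tween (80/18/2). Values are the mean of 3 rats.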

[5] = Volume of distribution at steady state in B10.R3 mouse at 1 mg/kg, iv; format: ADME, organism-based; set-up: dose 1 mg/kg, route intravenous; conditions: in vivo, read-out: Vdss
Summary of the method: (§2)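 Mouse PK: IV dose 1 mg/kg in PEG400/water (70:30); oral dose 30 mg/kg given as a suspension in 30% Cremophor. Values are the mean of 3 mice.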

[6] = Clearance in B10.R3 mouse at 1 mg/kg, iv; format: ADME, organism-based; set-up: dose 1 mg/kg, route intravenous; conditions: in vivo; summary of the method: as §2
[7] = target: T2, Glucocorticoid receptor (Homo sapiens) (UniProt P04150); assay: Agonist activity at glucocorticoid receptor in human HeLa cells transfected with luciferase gene linked to MMTV promoter assessed as luciferase transactivation activity relative to Dexamethasone; format: functional, cell-based
T2 sequence (whole entry): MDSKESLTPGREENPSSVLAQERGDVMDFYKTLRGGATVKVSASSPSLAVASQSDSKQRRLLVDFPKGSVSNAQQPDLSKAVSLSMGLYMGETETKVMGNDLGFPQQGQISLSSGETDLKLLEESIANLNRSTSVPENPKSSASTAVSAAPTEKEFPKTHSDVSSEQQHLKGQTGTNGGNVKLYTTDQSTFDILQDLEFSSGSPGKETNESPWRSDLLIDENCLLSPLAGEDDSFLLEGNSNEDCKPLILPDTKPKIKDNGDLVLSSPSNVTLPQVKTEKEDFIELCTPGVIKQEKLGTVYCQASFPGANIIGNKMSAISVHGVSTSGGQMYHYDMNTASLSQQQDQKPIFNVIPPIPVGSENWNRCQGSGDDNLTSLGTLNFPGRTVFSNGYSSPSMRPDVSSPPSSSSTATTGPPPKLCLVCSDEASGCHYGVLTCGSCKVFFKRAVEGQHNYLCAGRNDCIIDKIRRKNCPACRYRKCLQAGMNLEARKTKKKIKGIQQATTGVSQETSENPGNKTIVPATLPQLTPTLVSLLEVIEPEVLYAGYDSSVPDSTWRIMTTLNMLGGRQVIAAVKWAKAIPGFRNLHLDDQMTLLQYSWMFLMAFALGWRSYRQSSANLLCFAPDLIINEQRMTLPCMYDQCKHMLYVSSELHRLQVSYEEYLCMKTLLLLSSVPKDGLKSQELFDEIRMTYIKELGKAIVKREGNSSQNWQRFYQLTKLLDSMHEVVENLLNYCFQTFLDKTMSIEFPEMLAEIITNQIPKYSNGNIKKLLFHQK
Summary of the method: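 HeLa cells stably carrying an MMTV-luciferase construct were exposed to compound for 6 h at 37 °C, 5% CO2. Cells were then lysed and luminescence read with a Steady-Glo reagent. EC50 and % maximal efficacy were reported.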

[8] = Half life in Sprague-Dawley rat at 2 mg/kg, iv; format: ADME, organism-based; set-up: dose 2 mg/kg, route intravenous; conditions: in vivo; summary of the method: as §1
[9] = Half life in B10.R3 mouse at 1 mg/kg, iv; format: ADME, organism-based; set-up: dose 1 mg/kg, route intravenous; conditions: in vivo; summary of the method: as §2
Mus musculus [10] = assay: Toxicity in B10.R3 mouse collagen-induced arthritis model assessed as change in serum insulin level at 30 mg/kg, po qd for 5 weeks by ELISA relative to control; format: organism-based; set-up: dose 30 mg/kg, route oral; conditions: in vivo, 840 h
Homo sapiens = species: Homo sapiens; assay: Selectivity ratio of IC50 for human recombinant glucocorticoid receptor to IC50 for human recombinant progesterone receptor
[11] = Cmax in B10.R3 mouse at 30 mg/kg, po; format: ADME, organism-based; set-up: dose 30 mg/kg, route oral; conditions: in vivo; summary of the method: as §2

For `COc1ccc(F)cc1C(C)(C)C[C@@](O)(Cc1cc2ccccc2[nH]1)C(F)(F)F`, the Activity [1] was “inactive”.

Work on `CC(C)(C[C@@](O)(Cc1cc2ccc(C#N)cc2[nH]1)C(F)(F)F)c1cc(S(C)(=O)=O)cc2c1OCC2` yielded an inhibition in vivo at 10 mg/kg (Mus musculus [2]) of 62%, an Activity (Mus musculus [3]) of -8% and a Cmax [4] of 955 ng/mL. The Vd [5] was 0.9 L/kg, the clearance [6] was 4 mL/min/kg and the Efficacy [7] was 10%. It also gave a half-life [8] of 1.7 h, a half-life [9] of 2.5 h and an Activity (Mus musculus [10]) of -29%. It also gave a Ratio IC50 (Homo sapiens) of 100 and a Cmax [11] of 6190 ng/mL.
